Bioassay records as filed in PubChem.
This is one part of a sample in which hits are shown more often than they occur.
Diaph act CS: counter-screen for diaphorase-based assays: diaphorase activators and chemical reducers; 190,000 tested, 0.005% active; Diaphorase/resazurin coupled assay, resorufin fluorescence, 16 min; active compounds read high; 1 = vehicle wells, 0 = NADH-free wells; activation factor at 20 µM;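 active = diaphorase activity raised at least twofold by the compound at 20 µM; inactive = activation factor below 2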
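Test system: Clostridium kluyveri diaphorase, purified enzyme. Buffer or medium: 50 mM HEPES pH 7.4 buffer plus MgCl2 and Tween 20. Also added: 0.114 mM NADH and 0.1 mM resazurin, final amounts. Dosing: compound 20 µM once, DMSO 1%. Schedule: 16 min enzyme reaction, ambient temperature. Detection: fluorescence of resorufin, 544 nm excitation, 590 nm emission.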
G6PDH counter: L. mesenteroides G6PDH inhibition counter-screen. inhibition, % at 5 µM. Purified L. mesenteroides G6PDH, diaphorase/resazurin coupled fluorescence, 45 min. 200,000 tested, 0.12% active. AID 1020
Diaphorase inh: inhibits diaphorase or chemically oxidizes, flagging diaphorase assay artifacts; diaphorase resazurin-to-resorufin fluorescence, NADH, 16 min; bacterial (C. kluyveri) enzyme, not human; inhibition, % at 20 µM; 190,000 tested, 0.69% active; AID 1217;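 active = primary screen inhibition at 20 µM above a set limit, cut at about 50% in these data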;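 also: plate controls were DMSO with full reaction for no effect and wells lacking NADH for full effect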
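Assay system: diaphorase enzyme from Clostridium kluyveri; Input: enzyme working solution with 0.14 U/mL diaphorase; Timing: 16 min at room temperature; Technique: resorufin fluorescence, excitation 544 nm, emission 590 nm; Benchmarks: positive control minus NADH, DMSO neutral control.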
Lmaj promast: inhibitors of Leishmania major promastigote growth. Leishmania major promastigotes, resazurin fluorescence viability. inhibition, % at 10 µM. 200,000 tested, 9% active. AID 1063;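 also: promastigotes grown with compound for 44 hours at 28 °C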
Redox H2O2 prof: compounds producing H2O2 with reducing agent – biochemical, NIH compound library profiling, artefact control for MLSCN library redox annotation, primary screen | AID 878 | activation, % at 10 µM | DTT-dependent redox cycling H2O2, phenol red/HRP absorbance; 100% = 100 µM peroxide control, 0% = buffer | 200,000 tested, 0.03% active;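 active = activation of at least 50% relative to the plate's high and low controls in the primary single-dose screen; inactive = activation below 50%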;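 also: compound incubated with DTT at 0.8 mM final as the reducing agent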
PfGluPho inh: PfG6PD (Plasmodium falciparum) enzyme inhibition. PfGluPho enzyme, NADPH resazurin-diaphorase fluorescence. inhibition, % at 20 µM. 350,000 tested, 0.78% active;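 active = inhibition reaching at least a set limit at 20 µM in the primary screen, cut at about 59% in these data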;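 also: 0% = DMSO wells with substrate and 100% = DMSO wells lacking glucose-6-phosphate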
Starred values were filed as active, the others as inactive. Rule as the data show it, unless noted: active = inhibition above about 50%; inactive = the rest.

For c1ccc(Nc2ccc3ccccc3c2)cc1 the results were PfGluPho inh 38.
CCOC(=O)C1(c2ccccc2)CCN(CC(=O)c2ccc(NC(C)=O)cc2)CC1 was read as PfGluPho inh 8.
`S=P(NCCSCc1ccccc1)(N1CC1)N1CC1` gave PfGluPho inh 9.
For COC(=O)c1ccc(CN2CCN(Cc3ccccc3)CC2)cc1 the results were Diaph act CS 0.9, G6PDH counter -3, Diaphorase inh 12, Lmaj promast 93*, Redox H2O2 prof 2 and PfGluPho inh 1.
`CC1(C)OC1COc1c2occc2cc2ccc(=O)oc12` (centres undefined) gave Diaph act CS 0.9, G6PDH counter 12, Diaphorase inh 6, Lmaj promast -2, Redox H2O2 prof 1 and PfGluPho inh 6.
N#Cc1ccc(/C=C/C(=O)O)cc1 was read as PfGluPho inh 8.
For CN1CCN(c2cc(N3CCCC3)c([N+](=O)[O-])cc2F)CC1 the results were Diaph act CS 0.9, G6PDH counter 3, Diaphorase inh 5, Lmaj promast 99*, Redox H2O2 prof 1 and PfGluPho inh 17.
`O=C(c1ccc(Cl)cc1)C1CCCN(Cc2ccc3c(c2)OCCO3)C1` (centres undefined) gave Diaph act CS 0.9, G6PDH counter 12, Diaphorase inh 9, Lmaj promast 92*, Redox H2O2 prof 0 and PfGluPho inh 15.
Screening CN1C2CCC1CC(OC(=O)c1ccc(Cl)cc1)C2 (centres undefined) returned Diaph act CS 0.9, G6PDH counter 3, Diaphorase inh 7, Lmaj promast 97*, Redox H2O2 prof 0 and PfGluPho inh -8.
`O=C(c1ccc(Cl)cc1)C1CCCN(Cc2ccc3ncccc3c2)C1` (centres undefined) gave Diaph act CS 1.1, G6PDH counter 1, Diaphorase inh -7, Lmaj promast 88*, Redox H2O2 prof -1 and PfGluPho inh 14.
Screening O=C1NC(=O)C(=Cc2ccccc2[N+](=O)[O-])C(=O)N1 returned PfGluPho inh 37.
`CC(=O)N1CCCSC1=Nc1ccccc1` gave Diaph act CS 0.9, G6PDH counter 4, Diaphorase inh 8, Lmaj promast 70*, Redox H2O2 prof -1 and PfGluPho inh 4.
`CCCCCSc1cc(O)c(C(CNC)C(C)C)cc1OC` (centres undefined) gave Diaph act CS 0.9, G6PDH counter 9, Diaphorase inh 9, Lmaj promast 100*, Redox H2O2 prof 0 and PfGluPho inh 17.
For Cc1cccc(N2CCc3c2nc2ccccc2c3N)c1 the results were Diaph act CS 0.9, G6PDH counter 9, Diaphorase inh 13, Lmaj promast 94*, Redox H2O2 prof 1 and PfGluPho inh 30.
For Cn1ncnc2c(=O)n(C)c(=O)nc1-2 the results were Diaph act CS 0.4, G6PDH counter 72*, Diaphorase inh 56* and PfGluPho inh 122*.
Screening O=C(COc1ccc2ccc(=O)oc2c1)N1CCC(C(=O)O)(c2ccccc2)CC1 returned PfGluPho inh 3.
Screening CCOc1cc2c(cc1OCC)-n1cccc1C(c1cccc([N+](=O)[O-])c1)NC2 (centres undefined) returned PfGluPho inh 17.
For C[C@]12C[C@H](O)[C@@H](O)CC1=CCC1C2CC[C@@]2(C)C1CC[C@@H]2O (some centres undefined) the results were PfGluPho inh 4.
Screening CCCCn1c(O)c(C(=O)/C=C/c2c[nH]c3ccccc23)c(=O)[nH]c1=O returned PfGluPho inh -7.
For Clc1ccc(CNC2CN3CCC2CC3)cc1 (centres undefined) the results were Diaph act CS 0.9, G6PDH counter 1, Diaphorase inh 8, Lmaj promast 92*, Redox H2O2 prof 0 and PfGluPho inh -11.
For CCOC(=O)C1(CCCc2ccccc2)CCN(C2CCCC2)CC1 the results were Diaph act CS 1.1, G6PDH counter 0, Diaphorase inh -14, Lmaj promast 71*, Redox H2O2 prof 0 and PfGluPho inh -4.
Screening COc1cc2c(cc1O)C[C@H]1c3c(cc(O)c(OC)c3-2)CCN1C returned PfGluPho inh -3.
O=C1NC(=O)C(=Cc2ccc(SC3CCCCC3)o2)C(=O)N1 was read as Diaph act CS 0.6, G6PDH counter -3, Diaphorase inh 36, Lmaj promast 7, Redox H2O2 prof 0 and PfGluPho inh 42.
`COC(=O)C1=C(c2ccc(C(C)=O)cc2)C[C@@H]2CC[C@H]1N2C(=O)NC(C)C` gave PfGluPho inh 0.
For Cc1cccc(-n2c(/C=C/c3ccc([N+](=O)[O-])o3)nc3ccccc3c2=O)c1 the results were Diaph act CS 0.9, G6PDH counter -8, Diaphorase inh 15, Lmaj promast 88*, Redox H2O2 prof 0 and PfGluPho inh 7.
`O=C(c1ccc(C(F)(F)F)cc1)C1CCCN(C2CCSCC2)C1` (centres undefined) gave Diaph act CS 0.8, G6PDH counter 16, Diaphorase inh 25, Lmaj promast 92*, Redox H2O2 prof -2 and PfGluPho inh 10.
CCOC(=O)C1(CCOc2ccccc2)CCN(Cc2ccc(C)s2)CC1 was read as Diaph act CS 0.9, G6PDH counter 9, Diaphorase inh 7, Lmaj promast 81*, Redox H2O2 prof 1 and PfGluPho inh 9.
For C=C(C)[C@@]12OC3(c4ccccc4)O[C@@H]1C1[C@@H]4O[C@]4(CO)[C@@H](O)[C@]4(O)C(=O)C(C)=C[C@H]4[C@@]1(O3)[C@H](C)[C@H]2OC(=O)/C=C/C=C/c1ccccc1 (some centres undefined) the results were PfGluPho inh 32.
CC(NCc1cccc(Cl)c1Cl)C(O)c1ccccc1 (centres undefined) was read as Diaph act CS 0.9, G6PDH counter 4, Diaphorase inh 6, Lmaj promast 3, Redox H2O2 prof 0 and PfGluPho inh 14.
`C#CCN(C)[C@H](C)Cc1ccccc1` gave Diaph act CS 0.9, G6PDH counter 4, Diaphorase inh 14 and PfGluPho inh -10.
Screening Cc1cc(C)cc(N2C(=O)NC(=O)/C(=C\C=C\c3ccco3)C2=O)c1 returned Diaph act CS 0.8, G6PDH counter 9, Diaphorase inh 16, Lmaj promast 99*, Redox H2O2 prof 0 and PfGluPho inh 17.
